# Assay outcomes: PubChem BioAssay, Johns Hopkins Ion Channel Center
# RGS4 act: RGS4 potentiation or activation | HEK293 M3R/inducible RGS4, carbachol calcium flux Fluo4; hits give low values | B-score at 10 µM | actives 0.92% (n = 310,000) | AID 463111;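 active = B-score of the integrated calcium signal more than 4 SD below the library mean, with starting fluorescence not abnormally high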;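 note: negative B-score means reduced calcium response which marks RGS4 activation or potentiation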
#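 Test system: HEK293 cells with stable M3R and inducible RGS4; also added: carbachol at ECmax as muscarinic agonist stimulus; schedule: dye loading 30 min 37 °C, buffer rest 30 min RT; technique: kinetic calcium fluorescence imaging with Fluo4-AM dye, 2 µM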
# MrgX1 ag: activates human MrgX1 receptor signaling; Q96LB2; MrgX1-HEK293 cells, Fluo-4 calcium fluorescence, agonist mode; hits give high values; B-score at 10 µM; actives 0.44% (n = 310,000); AID 588627;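 active = calcium response B-score plate-corrected fluorescence ratio at least 3 library SD, with starting fluorescence B-score inside 5 SD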
# Target sequence (Q96LB2 whole entry, looked up): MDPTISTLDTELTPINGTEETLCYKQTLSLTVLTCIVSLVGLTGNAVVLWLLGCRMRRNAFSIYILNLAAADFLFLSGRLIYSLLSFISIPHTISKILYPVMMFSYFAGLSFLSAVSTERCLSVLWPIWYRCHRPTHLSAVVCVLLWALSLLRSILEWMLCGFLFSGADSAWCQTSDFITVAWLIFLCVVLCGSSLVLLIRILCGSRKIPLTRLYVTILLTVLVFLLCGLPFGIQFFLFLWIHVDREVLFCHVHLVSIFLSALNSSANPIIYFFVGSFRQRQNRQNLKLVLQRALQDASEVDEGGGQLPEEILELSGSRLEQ
#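 Material: MrgX1-expressing HEK293 cells / Dosing: compound as first of three additions / Incubation: overnight seeding, then 1 h dark dye loading / Signal: Fluo-4 NW calcium fluorescence / Evaluation: B-scored fluorescence response ratio / Benchmarks: positive and negative control wells on each plate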
# RGS4 block: human RGS4 inhibition. P49798. HEK293 M3R/RGS4 inducible, Fluo-4 calcium flux; hits give high values; triggered by carbachol at its EC20. B-score at 10 µM. actives 0.45% (n = 310,000). AID 463165;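 active = B-score, a plate-corrected calcium signal, over three deviations above library mean, with baseline fluorescence within five deviations of library mean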;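 note: RGS4 expression induced by doxycycline in cells with stable M3 receptor; B-score is computed from the integrated fluorescence ratio over baseline after carbachol; higher B-score means a larger calcium signal and so more RGS4 inhibition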
# Target sequence (P49798 whole entry, looked up): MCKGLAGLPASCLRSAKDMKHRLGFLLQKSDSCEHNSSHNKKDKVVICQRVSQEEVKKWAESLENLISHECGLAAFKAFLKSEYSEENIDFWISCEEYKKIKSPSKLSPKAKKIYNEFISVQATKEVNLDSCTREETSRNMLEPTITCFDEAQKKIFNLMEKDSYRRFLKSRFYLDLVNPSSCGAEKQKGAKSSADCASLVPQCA
# MrgX1 antag: antagonists of human MrgX1 receptor | Q96LB2 | MRGX1-HEK293 calcium flux, Fluo-4, BAM8-22 antagonism; hits give low values | B-score at 10 µM | actives 1.3% (n = 310,000);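 active = calcium-response B-score plate-corrected more than 3 library SD below zero, starting fluorescence within 5 deviations, no agonist response on first addition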;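 note: peak minus trough fluorescence over baseline after final BAM8-22 challenge near maximal dose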
# MrgX1 PAM: allosterically activates human MrgX1 receptor signaling; AID 588675; actives 0.63% (n = 310,000); MrgX1-HEK293, Fluo-4 calcium flux, FDSS; hits give high values; B-score at 10 µM;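 active = plate-corrected calcium response at least 3 library SD above typical, normal starting fluorescence, not activating the receptor alone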;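 note: compound read alongside a low EC10 to EC30 dose of BAM8-22 agonist; peak minus trough fluorescence over baseline measured at the second addition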
# RGS4 activ val: RGS4 activation, validation assay; actives 89% (n = 1,100); shares compounds with RGS4 act; inhibition, % at 10 µM; HEK293 M3R/RGS4 inducible, carbachol calcium flux Fluo4;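 active = inhibition above 3 SD of the buffer control wells, cut at about 41% in these data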;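 note: signal is the integrated peak-minus-minimum Fluo4 fluorescence over baseline ratio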
# M3R Ca counter: RGS4 activator counter-screen hit in non-induced cells; shares compounds with RGS4 act; HEK293 M3R non-induced RGS4, Fluo4 calcium flux; after carbachol challenge at its EC90; inhibition, % at 10 µM; actives 82% (n = 1,100); AID 602283;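 active = inhibition exceeding 3 SD of buffer-only control wells, cut at about 26% in these data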;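 note: percent drop in integrated peak-minus-baseline over baseline Fluo4 ratio after carbachol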
# * = called active by the depositor; i = inactive; . = no result shown. An excerpt weighted towards active compounds, which were near 3.5% of everything screened.
SMILES,RGS4 act,MrgX1 ag,RGS4 block,MrgX1 antag,MrgX1 PAM,RGS4 activ val,M3R Ca counter
Oc1ccccc1Oc1ncc(Br)c(N2CCOCC2)n1,-11*,i,i,i,i,92*,64*
OC1(C#CCCN2CCCCC2)c2ccccc2-c2ccccc21,-8.7*,i,i,i,i,92*,60*
C/C(=N\NS(=O)(=O)c1c(C)cc(C)cc1C)c1ccncc1,i,i,i,i,i,.,.
CCOc1ccc(C(=O)n2cc(C(=O)OC)c3ccccc32)cc1,-8.6*,i,i,i,i,69*,84*
CCOC(=O)C1=C(C)N=c2s/c(=C/c3ccc(OCC(=O)O)c(OC)c3)c(=O)n2C1c1ccc(Cl)cc1 (configuration not stated),i,i,i,i,i,.,.
Cc1ccc(C)c(Cn2nnc3c(=O)[nH]c(C4CCCN(C(=O)c5cccs5)C4)nc32)c1 (configuration not stated),i,i,i,i,i,.,.
COc1ccc(OC)c(S(=O)(=O)N2CCN(c3ccccc3OC)CC2)c1,i,i,i,i,i,.,.
COc1ccc(C(C(=O)NCCC(C)C)N(CCN2CCOCC2)C(=O)Cn2nnc3ccccc32)c(OC)c1 (configuration not stated),i,i,i,i,i,.,.
CN(C)C(=O)c1cn(-c2ccccc2)nc1-c1cc2ccccc2oc1=O,i,i,i,i,i,.,.
CC(=O)Nc1ccccc1-c1nc2ccc(C(=O)N3CCN(c4cccc(C)c4)C(C)C3)cc2[nH]c1=O (configuration not stated),i,i,i,i,i,.,.
CCCc1nc2ccccc2c(C(=O)OCC(=O)Nc2cccc(S(=O)(=O)N3CCOCC3)c2)c1CC,-8.9*,i,i,i,i,92*,92*
CCCc1ncc(C(O)(c2ccccc2)c2ccccc2)n1C,-12*,i,i,i,i,93*,81*
CC(C)(c1ccccc1)c1ccc(OCCn2cnc3ccccc3c2=O)cc1,-8.8*,i,i,i,i,90*,58*
CCC1=NN(C(=O)c2ccccc2O)C(O)(c2ccccc2)C1 (configuration not stated),i,i,i,i,i,.,.
CN(C(=O)c1ccccc1OCc1ccc(Cl)cc1)c1ccccc1,-9.2*,i,i,i,i,92*,93*
COc1ccc(-c2nn(-c3ccccc3)cc2C(=O)Nc2nccs2)cc1,-8.7*,i,i,i,i,68*,0
C=CCSc1nc2c(c(C3CC=CCC3)c1C#N)CCC2 (configuration not stated),i,i,i,i,i,.,.
COc1ccc(N2C(=O)CSC23C(=O)N2CCCc4cccc3c42)cc1 (configuration not stated),-8.3*,i,i,i,i,92*,89*
C=CCn1c(C)cc(C(=O)CSc2nnc(Cc3ccccc3)o2)c1C,i,i,i,i,i,.,.
O=C(Nc1ccncc1)c1cc(S(=O)(=O)N2CCOCC2)ccc1Cl,i,i,i,i,i,.,.
CCC1(c2ccccc2)NC(=O)N(CC(=O)Nc2ccc(Cl)c(S(=O)(=O)N3CCCCC3)c2)C1=O (configuration not stated),i,i,i,i,i,.,.
Cc1onc(-c2c(Cl)cccc2Cl)c1C(=O)N1C(C)CCCC1C (configuration not stated),i,i,i,i,i,.,.
O=C(Nc1ccc(N2CCN(C(=O)c3ccco3)CC2)c(Cl)c1)c1cc2ccccc2o1,-8.7*,i,i,i,i,93*,64*
COc1ccccc1CN1C[C@@H]2C[C@@H](c3ccc(C)c(C)c3)N3CCC[C@@]23C1=O,i,i,i,i,i,.,.
NC(=O)C[N+]1(CC#CC(O)(c2ccccc2)c2ccccc2)CCCC1,-12*,i,i,i,i,52*,0
SMILES,RGS4 act,MrgX1 ag,RGS4 block,MrgX1 antag,MrgX1 PAM,RGS4 activ val,M3R Ca counter
CC1CCN(CCCCOc2ccc(C(C)(C)C)cc2)CC1,-9.6*,i,i,i,i,93*,60*
O=c1oc(Cc2ccccc2)nc2ccccc12,i,i,i,i,i,.,.
CC(C)Cn1c(-c2ccc(F)cc2)n[nH]c1=S,-8.5*,i,i,i,i,62*,84*
O=C(COc1ccccc1)Nc1ccccc1N1CCN(c2ccc(F)cc2)CC1,-9.1*,i,i,i,i,61*,0
Cc1c(Cl)cccc1NC(=O)C1COc2ccccc2O1 (configuration not stated),i,i,i,i,i,.,.
Cc1ccc(-c2nn(-c3ccccc3)cc2CNCc2ccccc2)cc1,i,i,i,i,i,.,.
CN1CCN(C(=O)C2CCN(c3ncc(C(F)(F)F)cc3Cl)CC2)CC1,-12*,i,i,i,i,86*,41*
Cc1ccc(N(CC(=O)NC(C)(C)C)C(=O)CNC(=O)c2cccs2)c(C)c1,i,i,i,i,i,.,.
O=C(Nc1ccc(NC(=O)c2cccs2)c(Cl)c1)c1cccs1,i,i,i,i,i,.,.
CCOc1ccc(S(=O)(=O)n2cnc3cc(C)c(C)cc32)cc1,-9.9*,i,i,i,i,94*,95*
CCCCc1cn([C@@H](CCCCN)C(=O)N2CCNCC2)nn1,i,i,i,i,i,.,.
C=CCc1cc2c(oc(=O)c3ccccc32)c(C)c1O,-9*,i,i,i,i,49*,84*
CSc1cccc(NS(=O)(=O)c2cc(Br)cnc2N)c1,-7.7*,i,i,i,i,92*,98*
OCC1(Cc2ccccc2Cl)CCN(C/C=C/c2ccccc2)CC1,-9.2*,i,i,i,i,94*,83*
COc1cccc(OC)c1C(=O)NC(=O)Oc1c(F)cccc1F,i,i,i,i,i,.,.
O=C(Nc1ccc2c(c1)CCC2)C1CCN(c2c3c(nc4ncnn24)CCC3)CC1,i,i,i,i,i,.,.
CCn1ccnc1CNC(=O)c1ccc2oc(C(C)C)nc2c1,-8.2*,i,i,i,i,82*,47*
CN(CCCC(=O)N1CCCC(C(N)=O)C1)S(=O)(=O)c1ccc(F)cc1 (configuration not stated),i,i,i,i,i,.,.
